Test results: ChEMBL document CHEMBL5303300, “EUbOPEN Chemogenomics Library - Multiplex” (2023)
Where “and” joins values, the source holds several entries; their conditions need not be identical. Identical values can stand only once.

How the values were obtained:
[1] = test system: Fibroblast; test: Multiplex assay against human fibroblast; assay type: toxicity, cell-based; conditions: number of replicates 2
Procedure, shortened: (§1)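 Live cells were stained at seeding with Hoechst33342, BioTracker Green Microtubule Cytoskeleton Dye, MitoTracker Red and Annexin V Alexa Fluor 680, then imaged on a CQ1 microscope at 37°C and 5% CO2 after compound addition. CellPathfinder machine-learning gating split cells into Hoechst high-intensity objects or normal cells. Normal cells were split into healthy, pyknosed or fragmented nuclei, and pyknosed cells into mitotic or apoptotic. Tubulin, mitochondrial-mass and membrane-permeability phenotypes are per cents of healthy-nucleus cells.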

[2] = test system: HEK-293T; test: Multiplex assay against HEK293T; assay type: toxicity, cell-based; conditions: human, number of replicates 2; procedure, shortened: as §1
[3] = 12 h, 1 µM, compound concentration 1 uM
[4] = 12 h, 10 µM, compound concentration 10 uM
[5] = 24 h, 1 µM, compound concentration 1 uM
[6] = 24 h, 10 µM, compound concentration 10 uM
[7] = 48 h, 1 µM, compound concentration 1 uM
[8] = 48 h, 10 µM, compound concentration 10 uM

## O=C(Nc1ccnc(NC(=O)C2CC2)c1)c1c(Cl)cccc1Cl
[1]; [3]
  Population Apoptotic (%): 47% and 27%
  Population Fragmented Nuclei (%): 6% and 9%
  Population Healthy Nuclei (%): 65% and 67%
  Population Hoechst High Intensity Objects (%): 0%
  Population Membrane Permeable-Phenotype (%): 5% and 7%
  Population Mitochondria Different-Phenotype (%): 0%
  Population Mitotic Cells (%): 52% and 72%
  Population Normal (%): 100%
  Population Pyknosed Nuclei (%): 27% and 23%
  Population Tubulin-Different-Phenotype (%): 9% and 6%
  Total Cell Count: 145 and 189
[1]; [4]
  Population Apoptotic (%): 55% and 72%
  Population Fragmented Nuclei (%): 9% and 14%
  Population Healthy Nuclei (%): 78% and 77%
  Population Hoechst High Intensity Objects (%): 0%
  Population Membrane Permeable-Phenotype (%): 2%
  Population Mitochondria Different-Phenotype (%): 0%
  Population Mitotic Cells (%): 44% and 27%
  Population Normal (%): 100%
  Population Pyknosed Nuclei (%): 11% and 8%
  Population Tubulin-Different-Phenotype (%): 7% and 6%
  Total Cell Count: 244 and 215
[1]; [5]
  Population Apoptotic (%): 60% and 48%
  Population Fragmented Nuclei (%): 13% and 7%
  Population Healthy Nuclei (%): 60% and 70%
  Population Hoechst High Intensity Objects (%): 0%
  Population Membrane Permeable-Phenotype (%): 7%
  Population Mitochondria Different-Phenotype (%): 1% and 0%
  Population Mitotic Cells (%): 40% and 51%
  Population Normal (%): 100%
  Population Pyknosed Nuclei (%): 26% and 21%
  Population Tubulin-Different-Phenotype (%): 14% and 9%
  Total Cell Count: 150 and 188
[1]; [6]
  Population Apoptotic (%): 59% and 70%
  Population Fragmented Nuclei (%): 8% and 17%
  Population Healthy Nuclei (%): 82% and 74%
  Population Hoechst High Intensity Objects (%): 0%
  Population Membrane Permeable-Phenotype (%): 2% and 3%
  Population Mitochondria Different-Phenotype (%): 0%
  Population Mitotic Cells (%): 40% and 29%
  Population Normal (%): 99%
  Population Pyknosed Nuclei (%): 9% and 8%
  Population Tubulin-Different-Phenotype (%): 4% and 8%
  Total Cell Count: 232 and 213
[1]; [7]
  Population Apoptotic (%): 67% and 60%
  Population Fragmented Nuclei (%): 17% and 16%
  Population Healthy Nuclei (%): 53% and 65%
  Population Hoechst High Intensity Objects (%): 0%
  Population Membrane Permeable-Phenotype (%): 4% and 6%
  Population Mitochondria Different-Phenotype (%): 0%
  Population Mitotic Cells (%): 32% and 40%
  Population Normal (%): 99% and 100%
  Population Pyknosed Nuclei (%): 28% and 17%
  Total Cell Count: 170 and 199
[1]; [8]
  Population Apoptotic (%): 56% and 44%
  Population Fragmented Nuclei (%): 9% and 24%
  Population Healthy Nuclei (%): 81% and 71%
  Population Hoechst High Intensity Objects (%): 0%
  Population Membrane Permeable-Phenotype (%): 2% and 1%
  Population Mitochondria Different-Phenotype (%): 0%
  Population Mitotic Cells (%): 43% and 55%
  Population Normal (%): 100%
  Population Pyknosed Nuclei (%): 9% and 3%
  Population Tubulin-Different-Phenotype (%): 10% and 8%
  Total Cell Count: 239 and 229
[2]; [3]
  Population Apoptotic (%): 42% and 49%
  Population Fragmented Nuclei (%): 3% and 2%
  Population Healthy Nuclei (%): 81% and 83%
  Population Hoechst High Intensity Objects (%): 9% and 5%
  Population Membrane Permeable-Phenotype (%): 3% and 7%
  Population Mitochondria Different-Phenotype (%): 11% and 10%
  Population Mitotic Cells (%): 57% and 50%
  Population Normal (%): 90% and 94%
  Population Pyknosed Nuclei (%): 15% and 14%
  Population Tubulin-Different-Phenotype (%): 43% and 37%
  Total Cell Count: 735 and 602
[2]; [4]
  Population Apoptotic (%): 55% and 57%
  Population Fragmented Nuclei (%): 3% and 2%
  Population Healthy Nuclei (%): 92% and 91%
  Population Hoechst High Intensity Objects (%): 3%
  Population Membrane Permeable-Phenotype (%): 5% and 3%
  Population Mitochondria Different-Phenotype (%): 8% and 9%
  Population Mitotic Cells (%): 44% and 42%
  Population Normal (%): 96%
  Population Pyknosed Nuclei (%): 3% and 5%
  Population Tubulin-Different-Phenotype (%): 32% and 35%
  Total Cell Count: 713 and 727
[2]; [5]
  Population Apoptotic (%): 37% and 50%
  Population Fragmented Nuclei (%): 4%
